{"source": "ChEMBL document CHEMBL1127457", "about": "“Nonpeptide renin inhibitors with good intraduodenal bioavailability and efficacy in dog” (J Med Chem, 1994)", "data": [{"test_system": "not listed separately", "assay": "Partition coefficient (logD6.5)", "settings": "octanol/water, pH 6.5", "values": [{"smiles": "CCCC[C@H](O[C@@H](Cc1ccccc1)C(=O)N1CCC(OCOC)CC1)C(=O)N[C@@H](CC1CCCCC1)[C@@H](O)C[C@H](C(=O)NCCNc1noc(N)n1)C(C)C", "logD": 4.5}, {"smiles": "CCCC[C@H](O[C@@H](Cc1ccccc1)C(=O)N1CCC(OCOC)CC1)C(=O)N[C@@H](CC1CCCCC1)[C@@H](O)C[C@H](C(=O)NCC(C)(C)N)C(C)C", "logD": 2.7}, {"smiles": "CCCC[C@H](O[C@@H](Cc1ccccc1)C(=O)N1CCC(OCOC)CC1)C(=O)N[C@@H](CC1CCCCC1)[C@@H](O)C[C@H](C(=O)NCCCNCCO)C(C)C", "logD": 2.5}, {"smiles": "CCCC[C@H](O[C@@H](Cc1ccccc1)C(=O)N1CCC(OCOC)CC1)C(=O)N[C@@H](CC1CCCCC1)[C@@H](O)C[C@H](C(=O)NCCCNC(N)=NC#N)C(C)C", "logD": 4.6}, {"smiles": "CCCC[C@H](N[C@@H](Cc1ccccc1)C(=O)N1CCC(OCOC)CC1)C(=O)N[C@@H](CC1CCCCC1)[C@@H](O)C[C@H](C(=O)NCC(=O)O)C(C)C", "logD": 2.3}, {"smiles": "CCCC[C@H](O[C@@H](Cc1ccccc1)C(=O)N1CCC(OCOC)CC1)C(=O)N[C@@H](CC1CCCCC1)[C@@H](O)C[C@H](C(=O)NCCC(=O)O)C(C)C", "logD": 1.9}, {"smiles": "CCCC[C@H](O[C@@H](Cc1ccccc1)C(=O)N1CCC(OCOC)CC1)C(=O)N[C@@H](CC1CCCCC1)[C@@H](O)C[C@H](C(=O)NCCC/N=C(/NC)NC#N)C(C)C", "logD": 4.4}, {"smiles": "CCCC[C@H](O[C@@H](Cc1ccccc1)C(=O)N1CCC(OCOC)CC1)C(=O)N[C@@H](CC1CCCCC1)[C@@H](O)C[C@H](C(=O)NCCNc1n[nH]c(N)n1)C(C)C", "logD": 3.9}, {"smiles": "CCCC[C@H](O[C@@H](Cc1ccccc1)C(=O)N1CCC(OCOC)CC1)C(=O)N[C@@H](CC1CCCCC1)[C@@H](O)C[C@H](C(=O)NCC(C)(C)N1CCOCC1)C(C)C", "logD": "> 5"}, {"smiles": "CCCC[C@H](O[C@@H](Cc1ccccc1)C(=O)N1CCC(OCOC)CC1)C(=O)N[C@@H](CC1CCCCC1)[C@@H](O)C[C@H](C(=O)NCCNC(N)=NC#N)C(C)C", "logD": "> 5"}, {"smiles": "CCCC[C@H](N[C@@H](Cc1ccccc1)C(=O)N1CCC(OCOC)CC1)C(=O)N[C@@H](CC1CCCCC1)[C@@H](O)C[C@H](C(=O)NCCCN)C(C)C", "logD": 2.7}, {"smiles": "CCCC[C@H](N[C@@H](Cc1ccccc1)C(=O)N1CCC(OCOC)CC1)C(=O)N[C@@H](CC1CCCCC1)[C@@H](O)C[C@H](C(=O)NCCCNCCO)C(C)C", "logD": 2.9}, {"smiles": "CCCC[C@H](O[C@@H](Cc1ccccc1)C(=O)N1CCC(OCOC)CC1)C(=O)N[C@@H](CC1CCCCC1)[C@@H](O)C[C@H](C(=O)NCCCN)C(C)C", "logD": 2.4}, {"smiles": "CCCC[C@H](O[C@@H](Cc1ccccc1)C(=O)N1CCC(OCOC)CC1)C(=O)N[C@@H](CC1CCCCC1)[C@@H](O)C[C@H](C(=O)NCC/N=C(\\NC#N)SC)C(C)C", "logD": "> 5"}, {"smiles": "CCCC[C@H](O[C@@H](Cc1ccccc1)C(=O)N1CCC(OCOC)CC1)C(=O)N[C@@H](CC1CCCCC1)[C@@H](O)C[C@H](C(=O)NCCNC(N)=S)C(C)C", "logD": "> 5"}]}, {"target": "T1, Renin (Homo sapiens, UniProt P00797)", "T1 sequence (P00797 whole entry)": "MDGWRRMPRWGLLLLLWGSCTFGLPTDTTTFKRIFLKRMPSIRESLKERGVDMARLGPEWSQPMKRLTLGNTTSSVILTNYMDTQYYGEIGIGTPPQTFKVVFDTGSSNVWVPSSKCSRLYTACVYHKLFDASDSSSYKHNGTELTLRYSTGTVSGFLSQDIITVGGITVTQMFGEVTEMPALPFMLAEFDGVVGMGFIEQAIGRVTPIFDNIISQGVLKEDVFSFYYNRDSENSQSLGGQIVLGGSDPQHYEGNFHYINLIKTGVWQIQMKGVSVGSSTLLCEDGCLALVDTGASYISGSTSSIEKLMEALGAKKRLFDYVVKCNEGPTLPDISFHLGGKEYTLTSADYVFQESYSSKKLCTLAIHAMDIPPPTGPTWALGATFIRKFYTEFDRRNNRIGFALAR", "assay": "Tested in vitro for its ability to inhibit the human plasma renin", "type": "cell-free", "settings": "not given", "outline": "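IC50 against renin in plasma from the named species (dog, ferret, human, rat); single determination in most cases.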", "units": {"IC50": "nM"}, "values": [{"smiles": "CCCC[C@H](N[C@@H](Cc1ccccc1)C(=O)N1CCC(OCOC)CC1)C(=O)N[C@@H](CC1CCCCC1)[C@@H](O)C[C@H](C(=O)NCC(=O)OCc1ccccc1)C(C)C", "IC50": 21}, {"smiles": "CCCC[C@H](N[C@@H](Cc1ccccc1)C(=O)N1CCC(OCOC)CC1)C(=O)N[C@@H](CC1CCCCC1)[C@@H](O)C[C@H](C(=O)NCC[N+]1([O-])CCOCC1)C(C)C", "IC50": 8.4}, {"smiles": "CCCC[C@H](N[C@@H](Cc1ccccc1)C(=O)N1CCC(OCOC)CC1)C(=O)N[C@@H](CC1CCCCC1)[C@@H](O)C[C@H](C(=O)NCC(=O)O)C(C)C", "IC50": 12}, {"smiles": "CCCC[C@H](O[C@@H](Cc1ccccc1)C(=O)N1CCC(OCOC)CC1)C(=O)N[C@@H](CC1CCCCC1)[C@@H](O)C[C@H](C(=O)NCCC(=O)O)C(C)C", "IC50": 6.8}, {"smiles": "CCCC[C@H](N[C@@H](Cc1ccccc1)C(=O)N1CCC(OCOC)CC1)C(=O)N[C@@H](CC1CCCCC1)[C@@H](O)C[C@H](C(=O)NCCCN)C(C)C", "IC50": 9.5}, {"smiles": "CCCC[C@H](N[C@@H](Cc1ccccc1)C(=O)N1CCC(OCOC)CC1)C(=O)N[C@@H](CC1CCCCC1)[C@@H](O)C[C@H](C(=O)NCCCNCCO)C(C)C", "IC50": 7.9}]}, {"test_system": "not listed separately", "assay": "Partition coefficient (logD7.4)", "settings": "octanol/water, pH 7.4", "values": [{"smiles": "CCCC[C@H](O[C@@H](Cc1ccccc1)C(=O)N1CCC(OCOC)CC1)C(=O)N[C@@H](CC1CCCCC1)[C@@H](O)C[C@H](C(=O)NCCNc1noc(N)n1)C(C)C", "logD": 4.4}, {"smiles": "CCCC[C@H](O[C@@H](Cc1ccccc1)C(=O)N1CCC(OCOC)CC1)C(=O)N[C@@H](CC1CCCCC1)[C@@H](O)C[C@H](C(=O)NCC(C)(C)N)C(C)C", "logD": 3.5}, {"smiles": "CCCC[C@H](O[C@@H](Cc1ccccc1)C(=O)N1CCC(OCOC)CC1)C(=O)N[C@@H](CC1CCCCC1)[C@@H](O)C[C@H](C(=O)NCCCNCCO)C(C)C", "logD": 1.8}, {"smiles": "CCCC[C@H](O[C@@H](Cc1ccccc1)C(=O)N1CCC(OCOC)CC1)C(=O)N[C@@H](CC1CCCCC1)[C@@H](O)C[C@H](C(=O)NCCCNC(N)=NC#N)C(C)C", "logD": 4.5}, {"smiles": "CCCC[C@H](N[C@@H](Cc1ccccc1)C(=O)N1CCC(OCOC)CC1)C(=O)N[C@@H](CC1CCCCC1)[C@@H](O)C[C@H](C(=O)NCC(=O)O)C(C)C", "logD": 2.8}, {"smiles": "CCCC[C@H](O[C@@H](Cc1ccccc1)C(=O)N1CCC(OCOC)CC1)C(=O)N[C@@H](CC1CCCCC1)[C@@H](O)C[C@H](C(=O)NCCC(=O)O)C(C)C", "logD": 2.8}, {"smiles": "CCCC[C@H](O[C@@H](Cc1ccccc1)C(=O)N1CCC(OCOC)CC1)C(=O)N[C@@H](CC1CCCCC1)[C@@H](O)C[C@H](C(=O)NCCC/N=C(/NC)NC#N)C(C)C", "logD": 4.4}, {"smiles": "CCCC[C@H](O[C@@H](Cc1ccccc1)C(=O)N1CCC(OCOC)CC1)C(=O)N[C@@H](CC1CCCCC1)[C@@H](O)C[C@H](C(=O)NCCNc1n[nH]c(N)n1)C(C)C", "logD": 4}, {"smiles": "CCCC[C@H](O[C@@H](Cc1ccccc1)C(=O)N1CCC(OCOC)CC1)C(=O)N[C@@H](CC1CCCCC1)[C@@H](O)C[C@H](C(=O)NCC(C)(C)N1CCOCC1)C(C)C", "logD": "> 5"}, {"smiles": "CCCC[C@H](O[C@@H](Cc1ccccc1)C(=O)N1CCC(OCOC)CC1)C(=O)N[C@@H](CC1CCCCC1)[C@@H](O)C[C@H](C(=O)NCCNC(N)=NC#N)C(C)C", "logD": "> 5"}, {"smiles": "CCCC[C@H](N[C@@H](Cc1ccccc1)C(=O)N1CCC(OCOC)CC1)C(=O)N[C@@H](CC1CCCCC1)[C@@H](O)C[C@H](C(=O)NCCCN)C(C)C", "logD": 3.3}, {"smiles": "CCCC[C@H](N[C@@H](Cc1ccccc1)C(=O)N1CCC(OCOC)CC1)C(=O)N[C@@H](CC1CCCCC1)[C@@H](O)C[C@H](C(=O)NCCCNCCO)C(C)C", "logD": 3.5}, {"smiles": "CCCC[C@H](O[C@@H](Cc1ccccc1)C(=O)N1CCC(OCOC)CC1)C(=O)N[C@@H](CC1CCCCC1)[C@@H](O)C[C@H](C(=O)NCCCN)C(C)C", "logD": 1.8}, {"smiles": "CCCC[C@H](O[C@@H](Cc1ccccc1)C(=O)N1CCC(OCOC)CC1)C(=O)N[C@@H](CC1CCCCC1)[C@@H](O)C[C@H](C(=O)NCC/N=C(\\NC#N)SC)C(C)C", "logD": "> 5"}, {"smiles": "CCCC[C@H](O[C@@H](Cc1ccccc1)C(=O)N1CCC(OCOC)CC1)C(=O)N[C@@H](CC1CCCCC1)[C@@H](O)C[C@H](C(=O)NCCNC(N)=S)C(C)C", "logD": "> 5"}]}, {"target": "T1, Renin", "assay": "Tested in vitro for its ability to inhibit the human plasma renin at pH of 7.4", "type": "cell-free", "settings": "not given", "units": {"IC50": "nM"}, "values": [{"smiles": "CCCC[C@H](O[C@@H](Cc1ccccc1)C(=O)N1CCC(OCOC)CC1)C(=O)N[C@@H](CC1CCCCC1)[C@@H](O)C[C@H](C(=O)NCCNc1noc(N)n1)C(C)C", "IC50": 3.1}, {"smiles": "CCCC[C@H](O[C@@H](Cc1ccccc1)C(=O)N1CCC(OCOC)CC1)C(=O)N[C@@H](CC1CCCCC1)[C@@H](O)C[C@H](C(=O)NCC(C)(C)N)C(C)C", "IC50": 4.7}, {"smiles": "CCCC[C@H](O[C@@H](Cc1ccccc1)C(=O)N1CCC(OCOC)CC1)C(=O)N[C@@H](CC1CCCCC1)[C@@H](O)C[C@H](C(=O)NCCCNCCO)C(C)C", "IC50": 6}, {"smiles": "CCCC[C@H](O[C@@H](Cc1ccccc1)C(=O)N1CCC(OCOC)CC1)C(=O)N[C@@H](CC1CCCCC1)[C@@H](O)C[C@H](C(=O)NCCCNC(N)=NC#N)C(C)C", "IC50": 1.5}, {"smiles": "CCCC[C@H](O[C@@H](Cc1ccccc1)C(=O)N1CCC(OCOC)CC1)C(=O)N[C@@H](CC1CCCCC1)[C@@H](O)C[C@H](C(=O)NCCC/N=C(/NC)NC#N)C(C)C", "IC50": 1.3}, {"smiles": "CCCC[C@H](O[C@@H](Cc1ccccc1)C(=O)N1CCC(OCOC)CC1)C(=O)N[C@@H](CC1CCCCC1)[C@@H](O)C[C@H](C(=O)NCCNc1n[nH]c(N)n1)C(C)C", "IC50": 1.1}, {"smiles": "CCCC[C@H](O[C@@H](Cc1ccccc1)C(=O)N1CCC(OCOC)CC1)C(=O)N[C@@H](CC1CCCCC1)[C@@H](O)C[C@H](C(=O)NCC(C)(C)N1CCOCC1)C(C)C", "IC50": 5.9}, {"smiles": "CCCC[C@H](O[C@@H](Cc1ccccc1)C(=O)N1CCC(OCOC)CC1)C(=O)N[C@@H](CC1CCCCC1)[C@@H](O)C[C@H](C(=O)NCCNC(N)=NC#N)C(C)C", "IC50": 1.8}, {"smiles": "CCCC[C@H](O[C@@H](Cc1ccccc1)C(=O)N1CCC(OCOC)CC1)C(=O)N[C@@H](CC1CCCCC1)[C@@H](O)C[C@H](C(=O)NCCCN)C(C)C", "IC50": 4.5}, {"smiles": "CCCC[C@H](O[C@@H](Cc1ccccc1)C(=O)N1CCC(OCOC)CC1)C(=O)N[C@@H](CC1CCCCC1)[C@@H](O)C[C@H](C(=O)NCC/N=C(\\NC#N)SC)C(C)C", "IC50": 9.2}, {"smiles": "CCCC[C@H](O[C@@H](Cc1ccccc1)C(=O)N1CCC(OCOC)CC1)C(=O)N[C@@H](CC1CCCCC1)[C@@H](O)C[C@H](C(=O)NCCNC(N)=S)C(C)C", "IC50": 2.2}]}]}
